Assay results taken from ChEMBL document CHEMBL4371033, “Highly Potent and Selective Plasmin Inhibitors Based on the Sunflower Trypsin Inhibitor-1 Scaffold Attenuate Fibrinolysis in Plasma” (J Med Chem, 2019).
Residues, ends and D or L forms follow the SMILES beside them.

Experiments:
Serine protease 1 = target: T1, Serine protease 1 (Bos taurus, UniProt P00760); assay: Inhibition of bovine cationic trypsin using Bz-FVR-pNA as substrate after 30 mins
T1 sequence (P00760 whole entry): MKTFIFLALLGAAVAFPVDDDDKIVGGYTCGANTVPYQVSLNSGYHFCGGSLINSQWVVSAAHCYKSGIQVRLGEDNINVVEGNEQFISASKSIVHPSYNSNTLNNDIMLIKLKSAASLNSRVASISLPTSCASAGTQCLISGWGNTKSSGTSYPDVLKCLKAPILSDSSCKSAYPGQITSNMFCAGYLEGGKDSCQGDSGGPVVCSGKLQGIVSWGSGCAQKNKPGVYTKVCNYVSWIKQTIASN

Plasminogen [1] = target: T2, Plasminogen (Homo sapiens, UniProt P00747); assay: Inhibition of human plasmin using Ac-RM(O2)YR-pNA as substrate after 30 mins
T2 sequence (P00747 97-580 limits assumed): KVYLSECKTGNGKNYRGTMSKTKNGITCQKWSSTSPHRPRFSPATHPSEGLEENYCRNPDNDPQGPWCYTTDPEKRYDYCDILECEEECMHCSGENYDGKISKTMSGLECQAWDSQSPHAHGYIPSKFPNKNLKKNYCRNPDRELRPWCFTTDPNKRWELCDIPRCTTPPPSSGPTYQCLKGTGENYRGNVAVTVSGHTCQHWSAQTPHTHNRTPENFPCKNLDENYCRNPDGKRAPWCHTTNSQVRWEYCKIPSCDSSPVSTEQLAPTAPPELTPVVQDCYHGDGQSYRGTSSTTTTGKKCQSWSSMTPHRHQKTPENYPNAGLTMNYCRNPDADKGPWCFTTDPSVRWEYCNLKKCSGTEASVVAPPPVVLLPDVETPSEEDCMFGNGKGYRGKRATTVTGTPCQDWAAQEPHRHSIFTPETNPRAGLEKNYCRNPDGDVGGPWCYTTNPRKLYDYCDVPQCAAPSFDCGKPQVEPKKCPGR
T2 sequence (P00747 581-810 limits assumed): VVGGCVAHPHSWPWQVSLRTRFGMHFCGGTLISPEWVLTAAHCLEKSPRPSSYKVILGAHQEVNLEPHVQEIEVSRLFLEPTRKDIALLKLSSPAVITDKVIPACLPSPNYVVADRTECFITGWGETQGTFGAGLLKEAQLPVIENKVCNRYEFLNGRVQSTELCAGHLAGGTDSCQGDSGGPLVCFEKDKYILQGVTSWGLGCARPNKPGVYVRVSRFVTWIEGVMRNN

Coagulation factor X = Coagulation factor X (Homo sapiens, UniProt P00742); assay: Inhibition of activated factor 10 (unknown origin) using Ac-QRSR-pNA as substrate after 30 mins relative to untreated control
Sequence of Coagulation factor X (P00742 41-179 limits assumed): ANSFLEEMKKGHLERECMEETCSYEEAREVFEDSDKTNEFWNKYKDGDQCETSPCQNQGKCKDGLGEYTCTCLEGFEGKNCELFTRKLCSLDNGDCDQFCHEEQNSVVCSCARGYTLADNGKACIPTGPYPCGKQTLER
Sequence of Coagulation factor X (P00742 235-488 limits assumed): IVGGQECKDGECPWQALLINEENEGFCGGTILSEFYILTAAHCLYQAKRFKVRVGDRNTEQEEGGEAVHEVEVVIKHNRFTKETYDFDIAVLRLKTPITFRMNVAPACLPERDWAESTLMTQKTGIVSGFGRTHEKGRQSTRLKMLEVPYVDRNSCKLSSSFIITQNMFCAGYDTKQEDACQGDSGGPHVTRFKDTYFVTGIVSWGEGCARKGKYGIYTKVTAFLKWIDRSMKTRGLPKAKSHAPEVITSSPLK

Coagulation factor XII = target: T3, Coagulation factor XII (Homo sapiens, UniProt P00748); assay: Inhibition of activated beta-factor 12 (unknown origin) using Ac-QRFR-pNA as substrate after 30 mins relative to untreated control
T3 sequence (P00748 whole entry): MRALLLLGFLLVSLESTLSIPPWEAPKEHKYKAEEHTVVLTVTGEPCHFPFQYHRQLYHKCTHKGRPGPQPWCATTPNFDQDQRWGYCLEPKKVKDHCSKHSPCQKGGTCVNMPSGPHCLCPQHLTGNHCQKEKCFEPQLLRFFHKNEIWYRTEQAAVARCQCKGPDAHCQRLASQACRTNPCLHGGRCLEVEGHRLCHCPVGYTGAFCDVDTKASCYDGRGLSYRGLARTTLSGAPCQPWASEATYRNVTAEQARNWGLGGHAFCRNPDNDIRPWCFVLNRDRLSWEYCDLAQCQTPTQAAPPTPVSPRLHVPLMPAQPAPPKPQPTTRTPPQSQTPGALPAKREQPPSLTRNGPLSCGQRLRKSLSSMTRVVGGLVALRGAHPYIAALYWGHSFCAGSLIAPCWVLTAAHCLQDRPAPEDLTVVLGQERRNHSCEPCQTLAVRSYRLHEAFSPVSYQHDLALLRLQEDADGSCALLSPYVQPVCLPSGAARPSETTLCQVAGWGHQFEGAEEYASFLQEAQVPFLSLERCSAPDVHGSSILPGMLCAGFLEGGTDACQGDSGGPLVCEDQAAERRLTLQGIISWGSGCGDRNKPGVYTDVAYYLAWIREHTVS

Prothrombin = Prothrombin (Homo sapiens, UniProt P00734); assay: Inhibition of human thrombin using Ac-ATPR-pNA as substrate after 30 mins relative to untreated control
[2] = target: Tissue-type plasminogen activator (Homo sapiens, UniProt P00750); assay: Inhibition of tPA (unknown origin) using Z-Pyr-Gly-Arg-MCA as substrate after 30 mins relative to untreated control
Sequence of Tissue-type plasminogen activator (P00750 whole entry): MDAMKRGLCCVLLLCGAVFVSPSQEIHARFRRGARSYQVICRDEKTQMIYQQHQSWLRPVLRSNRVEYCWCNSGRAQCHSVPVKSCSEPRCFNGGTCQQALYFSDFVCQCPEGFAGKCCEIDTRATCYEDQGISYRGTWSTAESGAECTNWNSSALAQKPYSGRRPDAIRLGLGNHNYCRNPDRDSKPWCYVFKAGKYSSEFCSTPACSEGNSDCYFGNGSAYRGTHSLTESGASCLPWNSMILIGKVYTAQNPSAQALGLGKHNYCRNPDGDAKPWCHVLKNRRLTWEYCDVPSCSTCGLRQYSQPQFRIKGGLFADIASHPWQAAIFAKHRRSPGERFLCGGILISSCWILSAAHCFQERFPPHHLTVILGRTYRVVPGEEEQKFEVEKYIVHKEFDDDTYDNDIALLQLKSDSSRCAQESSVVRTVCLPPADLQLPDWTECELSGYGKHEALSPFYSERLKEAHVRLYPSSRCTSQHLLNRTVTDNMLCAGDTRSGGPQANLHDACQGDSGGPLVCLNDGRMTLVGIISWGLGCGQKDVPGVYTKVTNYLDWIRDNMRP

[3] = target: Urokinase-type plasminogen activator (Homo sapiens, UniProt P00749); assay: Inhibition of uPA (unknown origin) using Z-Pyr-Gly-Arg-MCA as substrate after 30 mins relative to untreated control
Coagulation factor XI = Coagulation factor XI (Homo sapiens, UniProt P03951); assay: Inhibition of activated beta-factor 11 (unknown origin) using Bz-FVRpNA as substrate after 30 mins relative to untreated control
Sequence of Coagulation factor XI (P03951 19-387 limits assumed): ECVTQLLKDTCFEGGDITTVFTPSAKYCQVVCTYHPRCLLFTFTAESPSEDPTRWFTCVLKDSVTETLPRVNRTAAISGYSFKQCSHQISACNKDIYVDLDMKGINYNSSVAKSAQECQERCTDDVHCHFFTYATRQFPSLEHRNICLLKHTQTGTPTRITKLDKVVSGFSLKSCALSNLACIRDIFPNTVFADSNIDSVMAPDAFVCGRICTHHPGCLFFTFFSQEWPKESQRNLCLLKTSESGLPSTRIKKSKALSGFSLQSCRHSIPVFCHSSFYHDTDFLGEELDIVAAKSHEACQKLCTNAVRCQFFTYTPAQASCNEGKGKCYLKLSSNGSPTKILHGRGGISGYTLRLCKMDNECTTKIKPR
Sequence of Coagulation factor XI (P03951 388-625 limits assumed): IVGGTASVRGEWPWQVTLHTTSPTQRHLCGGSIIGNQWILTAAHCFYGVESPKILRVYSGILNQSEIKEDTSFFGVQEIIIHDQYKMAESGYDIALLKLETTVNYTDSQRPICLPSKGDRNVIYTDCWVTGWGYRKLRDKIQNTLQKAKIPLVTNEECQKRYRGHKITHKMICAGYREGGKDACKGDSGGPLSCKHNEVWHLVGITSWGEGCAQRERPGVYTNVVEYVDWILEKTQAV

[4] = target: T4, Suppressor of tumorigenicity 14 protein (Homo sapiens, UniProt Q9Y5Y6); assay: Inhibition of matriptase (unknown origin) using Boc-QAR-MCA as substrate after 30 mins relative to untreated control
T4 sequence (Q9Y5Y6 whole entry): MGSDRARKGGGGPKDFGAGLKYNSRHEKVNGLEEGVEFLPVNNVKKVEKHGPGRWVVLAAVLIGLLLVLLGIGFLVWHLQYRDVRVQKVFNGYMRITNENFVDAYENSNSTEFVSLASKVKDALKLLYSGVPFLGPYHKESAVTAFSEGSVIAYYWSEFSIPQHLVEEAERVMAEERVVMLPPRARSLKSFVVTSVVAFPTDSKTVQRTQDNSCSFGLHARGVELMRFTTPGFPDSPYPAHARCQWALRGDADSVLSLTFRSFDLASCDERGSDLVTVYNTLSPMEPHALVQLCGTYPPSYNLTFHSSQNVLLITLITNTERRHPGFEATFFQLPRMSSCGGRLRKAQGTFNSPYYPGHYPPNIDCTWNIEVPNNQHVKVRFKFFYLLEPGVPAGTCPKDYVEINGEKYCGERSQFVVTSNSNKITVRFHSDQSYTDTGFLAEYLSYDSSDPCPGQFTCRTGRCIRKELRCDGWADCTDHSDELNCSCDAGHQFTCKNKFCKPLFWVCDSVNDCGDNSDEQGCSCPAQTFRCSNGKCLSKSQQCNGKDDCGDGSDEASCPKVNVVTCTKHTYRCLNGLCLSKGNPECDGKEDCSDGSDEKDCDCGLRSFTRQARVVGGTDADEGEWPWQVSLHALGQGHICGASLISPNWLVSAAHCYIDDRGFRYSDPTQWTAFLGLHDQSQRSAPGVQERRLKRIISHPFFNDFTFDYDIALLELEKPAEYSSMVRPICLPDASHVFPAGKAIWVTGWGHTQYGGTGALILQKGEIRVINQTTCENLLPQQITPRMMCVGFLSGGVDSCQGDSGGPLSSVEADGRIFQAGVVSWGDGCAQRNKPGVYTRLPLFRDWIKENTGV

Plasminogen [5] = target: T2, Plasminogen; assay: Inhibition of human plasmin assessed as association rate constant using Ac-RM(O2)YR-pNA as substrate after 30 mins
Plasminogen [6] = target: T2, Plasminogen; assay: Inhibition of plasmin in human plasma assessed as reduction in tPA and thrombin-induced fibrinolysis at 400 nM by fibrin light scattering analysis relative to control; type: cell-free
Method in brief: (§1)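 Pooled citrated human plasma with inhibitor in Tris-HCl pH 7.4, 150 mM NaCl, 30 mM CaCl2, plasma 1:5 final. Clotting and lysis started with tPA (1.5 nM) and thrombin (2.5 nM). Fibrin formation and lysis followed by light scattering at 405 nm over 1 h. Mean of three independent experiments, each with 12 technical replicates.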

Plasminogen [7] = target: T2, Plasminogen; assay: Inhibition of plasmin in human plasma assessed as reduction in tPA and thrombin-induced fibrinolysis at 200 nM by fibrin light scattering analysis relative to control; type: cell-free; method in brief: as §1
Homo sapiens [8] = species: Homo sapiens; assay: Selectivity index, ratio of IC50 for inhibition of activated beta-factor 9 (unknown origin) to IC50 for Inhibition of human plasmin
Homo sapiens [9] = species: Homo sapiens; assay: Selectivity index, ratio of IC50 for inhibition of activated factor 10 (unknown origin) to IC50 for Inhibition of human plasmin
Homo sapiens [10] = species: Homo sapiens; assay: Selectivity index, ratio of IC50 for inhibition of activated beta-factor 12 (unknown origin) to IC50 for Inhibition of human plasmin
Homo sapiens [11] = species: Homo sapiens; assay: Selectivity index, ratio of IC50 for inhibition of human thrombin to IC50 for Inhibition of human plasmin
Homo sapiens [12] = species: Homo sapiens; assay: Selectivity index, ratio of IC50 for inhibition of tPA (unknown origin) to IC50 for Inhibition of human plasmin
Homo sapiens [13] = species: Homo sapiens; assay: Selectivity index, ratio of IC50 for inhibition of matriptase (unknown origin) to IC50 for Inhibition of human plasmin

`CC[C@H](C)[C@@H]1NC(=O)[C@@H]2CCCN2C(=O)[C@@H]2CCCN2C(=O)[C@H](CCCCN)NC(=O)[C@H](CO)NC(=O)[C@H](CCCCN)NC(=O)[C@H](Cc2ccc(O)cc2)NC(=O)[C@@H]2CSSC[C@H](NC1=O)C(=O)N[C@@H](Cc1ccccc1)C(=O)N1CCC[C@H]1C(=O)N[C@@H](CC(=O)O)C(=O)NCC(=O)N[C@@H](CCCNC(=N)N)C(=O)N2` (HELM PEPTIDE1{C.F.P.D.G.R.C.Y.K.S.K.P.P.I}$PEPTIDE1,PEPTIDE1,1:R3-7:R3|PEPTIDE1,PEPTIDE1,1:R1-14:R2$$$V2.0) showed a Ki (Serine protease 1) of 0.16 µM, a Ki (Plasminogen [1]) of 0.051 nM and a Ki (Coagulation factor X) of over 50 µM. For the same compound, the Ki (Coagulation factor XII) was over 50 µM, the Ki (Prothrombin) was over 50 µM and the Ki [2] was over 50 µM. The Ki [3] was over 50 µM, the Ki (Coagulation factor XI) was over 50 µM and the Ki [4] was over 50 µM. It also gave a K (Plasminogen [5]) of 1.9 ×10⁷ /M/s, an inhibition (Plasminogen [6]) of 100% and an inhibition (Plasminogen [7]) of 90%. It also gave a Ratio IC50 (Homo sapiens [8]) of over 1e+06, a Ratio IC50 (Homo sapiens [9]) of over 1e+06 and a Ratio IC50 (Homo sapiens [10]) of over 1e+06. It also gave a Ratio IC50 (Homo sapiens [11]) of over 1e+06, a Ratio IC50 (Homo sapiens [12]) of over 1e+06 and a Ratio IC50 (Homo sapiens [13]) of over 1e+06.
